# Source: PubChem BioAssay (Broad Institute)
# ARNT TACC3 PPI = disruptors of human ARNT/TACC3 interaction. AID 623870. 0.66% of 390,000 active. AlphaScreen His-ARNT PAS-B/GST-TACC3 binding, luminescence; TACC3 fragment carries E629A point mutation. inhibition, % at 9.99 µM. Q9Y6A5;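 active = mean inhibition of replicates at least 50% and at least half of replicates each reaching 50%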
# HIF act = HIF pathway transcriptional activation | AID 1910 | activation, % at 7.5 µM (by protocol) | 0.32% of 300,000 active | U2OS HRE-luciferase reporter, luminescence; normalized: DMSO 0%, desferrioxamine 100%;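 active = mean activation of at least 10% of the iron chelator positive control signal, with at least half of replicates also reaching 10%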
# T cruzi repl = T. cruzi replication inhibition. T. cruzi beta-gal in NIH3T3, luminescence, 90 h. inhibition, % (test concentration not listed). 1.4% of 300,000 active;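 active = mean inhibition across valid replicates above about 55%, limit read from the data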;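 note: signal also drops with host cell toxicity which is not excluded here; higher percent means less beta-gal luminescence so fewer parasites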
#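 System – NIH/3T3 host cells with β-galactosidase reporter T. cruzi · Doses – single 50 nL compound addition per well in DMSO · Reagent – 5000 T. cruzi trypomastigotes/well · Medium – Low-serum DMEM with 2% FBS · Timing – ≥90 h infection period, 3 h prior cell attachment · Evaluation – parasite load inhibition, % · Technique – GalScreen luminescence, 60 min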
# AI-2 QS mod = modulates the Vibrio harveyi AI-2 quorum sensing system; Vibrio harveyi JMH597 AI-2 luminescence/OD600 ratio, 9 h; hits give low values; strain lacks LuxN and CqsS sensors; 0 = neutral-control median; activity change, % at 7.5 µM; 0.4% of 300,000 active; in the data active = activity change below about -75%, passing the limit was not always enough;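 note: luminescence divided by OD600 gain over 9 h not by final OD600 alone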
# Hits are given with their value; i = inactive; nt = not tested or not shown. An excerpt weighted towards active compounds, which were near 2% of everything screened.
SMILES,ARNT TACC3 PPI,HIF act,T cruzi repl,AI-2 QS mod
C=CCOc1ccc(/C=C2\SC(=Nc3cccnc3)NC2=O)cc1,i,84,i,i
C[C@H](O)C#Cc1cnc2c(c1)C(=O)N([C@@H](C)CO)C[C@H](C)[C@H](CN(C)CC1CCOCC1)O2,i,nt,nt,nt
NC(=O)C1CCCN(Cc2c(C(=O)N3CCc4ccccc4C3)nc3ccc(Cl)cn23)C1 (centres undefined),i,11,i,i
CCC(Sc1nc(C)cc(C)n1)C(=O)NC1=NN=C(c2ccc(C)cc2)CS1 (centres undefined),i,i,i,i
CC(=O)N1N=C(c2cccc([N+](=O)[O-])c2)OC1c1ccc(Br)cc1 (centres undefined),i,i,i,i
COc1cc(/C=N/Nc2nc3ccccc3o2)cc(OC)c1O,i,i,i,i
Cc1cc(CN2CCN(CCC#N)CC2)c(O)c(C2(C)CCCCC2)c1,i,i,55,nt
CN(C)S(=O)(=O)c1cccc(NC(=S)N/N=C/c2cc(Br)ccc2O)c1,62,47,57,i
C[C@H](CO)N1C[C@H](C)[C@H](CN(C)C(=O)Nc2cccc3ccccc23)Oc2ncc(C#CCC3CCCC3)cc2C1=O,i,nt,nt,nt
COc1ccc(NC(=S)NCc2cccnc2)cc1,i,585,i,i
COc1ccc2nc(C)cc(SCC(=O)N/N=C/c3ccc(O)cc3O)c2c1,i,21.8,i,i
CCOc1ccccc1C(=O)Nn1c(C2CCC2)nc2ccccc2c1=O,i,i,i,i
COCc1cn(CC[C@H]2CC[C@H](NC(=O)c3ccc(F)cc3)[C@@H](CO)O2)nn1,i,nt,nt,nt
CC1Nc2ncnc(N3CCOCC3)c2N(Cc2ccccc2)C1=O (centres undefined),23,i,i,i
CCOCCCNC(=S)N(CCCN(C)C)Cc1cc2cc3c(cc2[nH]c1=O)OCCO3,27.1,i,i,i
S=C(Nc1ccc2nsnc2c1)NC1CCCCC1,25,i,i,i
CCN1C(=O)[C@H]2[C@@H](c3ccc(-c4cccc(Cl)c4)cc3)N[C@@](Cc3ccccc3)(C(=O)OC)[C@H]2C1=O,i,i,55.3,i
COc1ccc(Cc2noc(CN3CCCN(Cc4ccc(F)cc4)CC3)n2)cc1OC,nt,i,78,i
Cc1ccc(C2=NN(C(=O)c3cccs3)C(c3ccccc3O)C2)cc1 (centres undefined),i,i,64.0,i
O=C(Nc1cccc(NC(=O)c2ccc(-c3ccc(Br)cc3)o2)c1)c1ccco1,i,i,58,i
COc1cccc(/C=N/NC(N)=S)c1OCc1ccccc1Cl,nt,i,59,i
O=C(N/N=C/c1c(O)n(-c2ccc(Cl)cn2)c(=O)c2ccccc12)c1ccncc1,42,i,i,i
C[C@@H]1CN([C@@H](C)CO)C(=O)Cc2cc(NC(=O)Nc3ccc(F)cc3)ccc2O[C@@H]1CN(C)S(=O)(=O)c1ccc(Cl)cc1,i,nt,nt,nt
C(#Cc1ccccc1)C[N+]1(CC#Cc2ccccc2)CCCCC1,nt,i,65.8,i
CC(C)(C)OC(=O)N/N=C/c1cc(N=Nc2ccccc2)ccc1O,nt,i,i,i
SMILES,ARNT TACC3 PPI,HIF act,T cruzi repl,AI-2 QS mod
Cc1cccc(/C=N/NC(=O)c2c(-c3ccccc3)noc2C)c1O,i,16,i,i
Cc1cc(C)c(C(=O)Cn2cnc3cc([N+](=O)[O-])ccc3c2=O)cc1C,i,i,68,i
O=C(N[C@@H]1C=C[C@@H](CC(=O)N2CCc3ccccc3C2)O[C@@H]1CO)C1CCC1,i,nt,nt,nt
C[C@@H]1CN([C@@H](C)CO)C(=O)c2cccc(NC(=O)C3CC3)c2O[C@@H]1CN(C)C(=O)Nc1ccccc1,i,nt,nt,nt
Cc1ccc(-c2nc3ccccc3[nH]2)cc1NC(=O)c1sc2cc(Cl)ccc2c1Cl,i,i,60,i
O=C(NNC(=O)c1ccccc1Br)c1ccc(Cl)cc1,i,12,i,i
CC(C)NC(=O)NCC[C@@H]1CC[C@@H](NS(=O)(=O)c2ccc(-c3ccccc3)cc2)[C@@H](CO)O1,i,nt,nt,nt
CCNC(=O)NC(=O)c1csc([N+](=O)[O-])c1,i,i,59,i
C[C@H](CO)N1C[C@H](C)[C@H](CN(C)S(C)(=O)=O)Oc2cc(-c3ccc(F)cc3)ccc2S1(=O)=O,i,nt,nt,nt
CN(C)c1ccc(C2CNC(c3ccc(Cl)c([N+](=O)[O-])c3)c3[nH]c4ccccc4c32)cc1 (centres undefined),i,i,57,i
C[C@@H]1CCCCO[C@H](CN(C)C(=O)c2ccccc2)[C@@H](C)CN([C@H](C)CO)C(=O)c2cc(N(C)C)ccc2O1,i,nt,nt,nt
COCCC(=O)N1CCc2c([nH]c3ccccc23)C1C(C)(C)C (centres undefined),i,i,i,i
CCOC(=O)N1CCC(N2CCCC(C(=O)c3cc(F)ccc3OC)C2)CC1 (centres undefined),i,i,59,i
COc1ccc(CNC(=O)CN(Cc2ccc(Cl)cc2)S(=O)(=O)c2ccccc2)cc1,i,i,i,i
Clc1ccc(OCc2cc(-c3ccccc3)no2)c(Cl)c1,i,i,i,i
C=CCN1C(=O)[C@]2(O[C@H](CCn3cc(CCO)nn3)[C@@H]([Si](C)(C)c3ccc(OC)cc3)[C@@H]2C)c2cc(N3C(=O)c4cccc5cccc3c45)ccc21,i,nt,nt,nt
COc1cccc(C(=O)C2CCCN(Cc3ccc(OC)c(Cn4cncn4)c3)C2)c1 (centres undefined),i,i,58,i
Cc1nc2ccccc2c(=O)n1/N=C/c1ccccc1O,i,i,i,i
Cc1ccc(-c2nc3c(c(=O)[nH]c(=O)n3CC(C)C)n2CC(C)C)cc1[N+](=O)[O-],i,i,58,i
Fc1c(F)c(F)c(/C=N/NC(=S)Nc2cccnc2)c(F)c1F,i,i,i,i
CCC(=O)Nc1nc2ccccc2n1Cc1ccc(Cl)cc1,i,i,62,i
O=C(c1ccccc1F)N1C[C@@H]2[C@H](c3ccccc31)[C@@H](CO)N2C(=O)c1ccccc1,i,nt,nt,nt
C#CC[N+]1(CC#Cc2ccccc2)CCCCC1,i,i,i,i
COc1ccccc1C(=O)Nn1c(C2CCC2)nc2ccccc2c1=O,i,i,56,i
CC(C)NC(=S)NC(c1ccccc1)(c1ccccc1)c1ccccc1,i,i,54.7,i
c1cncc(CNC2CCCc3ccccc32)c1 (centres undefined),nt,i,i,i
O=C1c2cccc3c([N+](=O)[O-])ccc(c23)C(=O)N1Cc1cccnc1,i,i,84.9,i
Cc1ccc(N2C(=O)[C@@H]3[C@H](C2=O)C2c4ccccc4C=CN2[C@@H]3C(=O)c2ccco2)cc1 (some centres undefined),i,nt,nt,nt
COCCNC(=O)CCC1CCN(Cc2ccc(-c3ccccc3)cc2)CC1,i,i,58,i
CCOc1cccc(/C=N/NC(=O)c2ccc3c(c2)OCCO3)c1O,i,12,i,i
